# Screening results (PubChem)
# TAAR1 antagonist = human TAAR1 antagonists, primary screen, Fluo-8 calcium fluorescence, CHO RD-HGA16 cells. Trace amine-associated receptor 1 (Homo sapiens), Q96RJ0. antagonist. inhibition, % at 3 µM. hit rate 1.5% among 360,000;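 active = inhibition above a per-plate cutoff, the mean inhibition of test compounds on that plate plus 3 SD, cut at about 49% in these data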;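 also: 0% = DMSO plus EC80 beta-PEA response and 100% = DMSO alone without agonist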
#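 Assay system: RD-HGA16 CHO cells with stable hTAAR1 and Gα16 / Reagent: EC80 β-phenethylamine stimulus / Doses: 3 µM, single point / Timing: dye loading 75 min at 37 °C, then 30 min room temperature / Measured by: Fluo-8 intracellular calcium dye fluorescence, real-time kinetic reads / Controls: vehicle wells and EC80 agonist wells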
# GPR7 antagonist = GPR7 receptor antagonists, primary screen, cell-based, fluorescence, single concentration; hit rate 1.1% among 290,000; AID 1861, 2009; GPR7-expressing cells, fluorescence antagonist assay; Neuropeptides B/W receptor type 1 (Homo sapiens), P48145; inhibition, % at 4.4 µM; in the data active = inhibition above about 16%, passing the limit was not always enough;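 also: cells stimulated with the agonist NPW; 0% = agonist with vehicle and 100% = vehicle without agonist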
# TAAR1 ag = human TAAR1 agonists, primary screen, Fluo-8 calcium fluorescence, CHO RD-HGA16 cells | Trace amine-associated receptor 1 (Homo sapiens), Q96RJ0 | vehicle wells 0%, saturating PEA agonist 100% | activation, % at 3 µM | hit rate 0.99% among 360,000 | AID 624467, 2012;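 active = activation above the mean activation of all test compounds in the run plus 3 SD, cut at about 38% in these data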
#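 Signal – calcium-sensitive Fluo-8 signal, excitation 470-495, emission 515-575 nm · System – RD-HGA16 (CHO) cells co-expressing Gα16 and hTAAR1 · Incubation – 17-24 h seeding, 75 min 37 °C dye, 30 min RT · Compound dosing – 3 µM single concentration · Repeats – no replicates (n 1)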
# LANA-H2B inh = blockers of LANA interaction with H2A/H2B – biochemical, FP readout, HTS, primary screen. inhibition, % (test concentration not listed). cell-free LANA-H2A/H2B peptide, fluorescence polarization. hit rate 0.6% among 320,000. Protein LANA1 (Human herpesvirus 8 type P (isolate GK18)), Q9QR71; in the data active = inhibition mostly above about 10%, no sharp cut-off; inactive = mostly below about 6.7%
# Target sequence (Q9QR71 whole entry, looked up): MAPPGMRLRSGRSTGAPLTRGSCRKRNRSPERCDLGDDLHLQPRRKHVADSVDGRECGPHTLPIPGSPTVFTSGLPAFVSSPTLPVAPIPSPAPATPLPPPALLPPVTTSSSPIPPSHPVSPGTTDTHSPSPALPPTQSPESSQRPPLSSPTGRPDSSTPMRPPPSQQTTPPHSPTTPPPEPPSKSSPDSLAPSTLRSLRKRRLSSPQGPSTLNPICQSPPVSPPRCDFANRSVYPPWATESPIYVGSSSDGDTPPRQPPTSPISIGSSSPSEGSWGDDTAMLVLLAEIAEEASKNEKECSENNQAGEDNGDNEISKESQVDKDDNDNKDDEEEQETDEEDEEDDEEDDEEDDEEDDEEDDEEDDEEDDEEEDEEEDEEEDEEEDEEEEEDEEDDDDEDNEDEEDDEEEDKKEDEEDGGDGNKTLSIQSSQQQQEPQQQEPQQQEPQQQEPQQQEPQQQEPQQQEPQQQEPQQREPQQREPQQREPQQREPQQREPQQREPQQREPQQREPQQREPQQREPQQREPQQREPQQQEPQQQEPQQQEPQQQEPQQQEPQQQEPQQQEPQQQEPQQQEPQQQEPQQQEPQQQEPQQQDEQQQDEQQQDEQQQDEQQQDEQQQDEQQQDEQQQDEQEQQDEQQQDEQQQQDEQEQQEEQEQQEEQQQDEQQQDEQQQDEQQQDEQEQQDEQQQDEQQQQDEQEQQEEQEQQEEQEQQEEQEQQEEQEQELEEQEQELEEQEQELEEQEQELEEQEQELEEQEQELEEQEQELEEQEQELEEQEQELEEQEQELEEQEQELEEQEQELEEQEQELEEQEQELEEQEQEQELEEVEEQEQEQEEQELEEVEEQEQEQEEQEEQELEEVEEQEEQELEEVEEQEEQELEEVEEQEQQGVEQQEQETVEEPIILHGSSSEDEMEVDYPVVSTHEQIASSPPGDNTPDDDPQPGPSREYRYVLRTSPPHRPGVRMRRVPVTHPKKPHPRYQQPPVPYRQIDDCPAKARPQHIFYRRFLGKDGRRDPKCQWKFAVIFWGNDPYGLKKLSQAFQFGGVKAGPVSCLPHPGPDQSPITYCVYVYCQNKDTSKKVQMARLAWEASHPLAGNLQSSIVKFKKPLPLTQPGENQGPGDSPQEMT
# TRPML3 ag = human TRPML3 channel agonists, primary screen, cell-based, HEK293 TRPML3-YFP, Fluo-8 calcium fluorescence, 3 µM; activation, % at 3 µM; 100% = the carbachol control signal; hit rate 0.29% among 220,000;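 active = activation above its plate's cutoff, the mean activation of the plate's test wells plus 3 SD, cut at about 12% in these data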;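 also: 0% = DMSO only wells and 100% = carbachol wells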
#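 Test system: HEK293 cells stably carrying human TRPML3-YFP; Doses: single dose, 3 µM final nominal compound, 0.3% DMSO final; Schedule: dye loading 1 h 37 °C then 30 min ambient, 125 s read; Technique: Fluo-8 calcium fluorescence; Benchmarks: high control carbachol 87 µM, low control DMSO.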
# TRPN1 ag = zebrafish TRPN1 channel agonists, primary screen, cell-based, HEK293, calcium fluorescence. transient receptor potential cation channel N1 (TRPN1/NompC), Danio rerio. HEK293 zebrafish TRPN1-YFP, Fluo-8 calcium fluorescence; 100% = response to 87 µM carbachol. activation, % at 3 µM. hit rate 0.18% among 220,000;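 active = activation above its plate's cutoff, the mean activation of test wells on that plate plus 3 SD, cut at about 19% in these data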;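 also: 0% = DMSO alone and 100% = 87 µM carbachol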
#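 Assay system: Zebrafish TRPN1-YFP in HEK293 cells | Incubation: Dye loading 1 h at 37 °C, then 30 min room temperature | Measured by: Kinetic Fluo-8 fluorescence, ex 470-495, em 515-575 nm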
# * marks the source's active call; other numbers are inactive results; / = no result shown. Only some compounds are listed: those with a hit (about 3.4% of all), similar ones and a draw of the others.
SMILES,TAAR1 antagonist,GPR7 antagonist,TAAR1 ag,LANA-H2B inh,TRPML3 ag,TRPN1 ag
CCOc1ccccc1N1CCN(C(=O)NCc2ccc(C)cc2)CC1,10,-4,6,1,/,/
CCCN(CCC)S(=O)(=O)c1ccc(Cl)c([N+](=O)[O-])c1,7,42*,5,-7,1,-3
Cc1ccc(NC(=O)CS(=O)(=O)c2cn(CC(=O)N3CCOCC3)c3ccccc23)cc1,-8,-18,0,18*,0,1
CCN(CC)C(=O)CSc1nc(-c2cccs2)cc(-c2cccs2)c1C#N,61*,-8,5,0,1,0
Cc1ccc(O)c(C2=Nc3ccccc3N=C(c3ccc([N+](=O)[O-])cc3)C2)c1,23,6,41*,1,0,0
CCCc1ccc(-c2cc(NC(=O)Cc3c(C)[nH]c4ccccc34)ccc2N(C)c2cccnc2)cc1,-1,/,0,/,/,/
CCN(C(=O)CCc1cn(CC)c2ccccc12)c1ccc(Oc2cccnc2)cc1,5,/,0,/,/,/
COc1ccc(CCN2CCCC(CN(C)C(=O)c3ccoc3)C2)cc1 (stereo not given),-29,-10,1,15*,/,/
CCCc1nnc(NS(=O)(=O)c2ccc(OC)cc2)s1,-9,-7,11,15*,0,0
CN(C)S(=O)(=O)n1cc(/C=C(\NC(=O)c2ccccc2F)C(=O)N2CCCCC2)c2ccccc21,6,/,6,/,/,/
COc1ccc(-c2cc(-c3nc4ccccn4c3NCc3ccccc3)ccc2OC)cc1,88*,/,20,14,/,/
COC(=O)CC1=C(C(=O)OC)C(c2cc(OC)c(OC)cc2OC)C(C#N)=C(N)O1 (stereo not given),-8,-6,3,14*,0,1
Cc1cc(N2CCNC[C@H]2C)ccc1N1CCN(Cc2ccccc2)[C@H](C)C1,-4,/,8,/,/,/
O=C(Cc1c[nH]c2ccccc12)Nc1ccc(Nc2cccnc2)c(-c2ccc(OC(F)(F)F)cc2)c1,44,/,5,/,/,/
Cc1cc(-c2ccccc2)nc2c(Br)c(=O)[nH]n12,-12,-8,0,13*,1,0
O=c1cc(Nc2ccc3c(c2)OCCO3)[nH]c(=O)n1C1CCCCC1,9,8,10,-5,1,2
O=C1CC(=O)C(n2cncn2)C(c2cccc(Cl)c2)C1 (stereo not given),17,-9,10,16*,1,1
N=c1n(Cc2ccc(Cl)cc2)c2ccccc2n1CC(O)COc1ccccc1 (stereo not given),-4,47*,34,6,1,2
NC(=O)c1ncn([C@@H]2O[C@H](C(=O)N[C@H](Cc3ccccc3)C(=O)N3CCN(CC(=O)Nc4ccccn4)CC3)[C@@H](O)[C@H]2O)n1,-2,/,1,/,/,/
CC1CCN(S(=O)(=O)c2ccc(C(=O)NCc3ccc4c(c3)OCO4)cc2)CC1,58*,7,17,-3,0,0
CCn1c(NC(=O)c2ccc(F)cc2)c2ccccc2nc1=O,-12,-9,1,0,0,1
CCN(C[C@H]1N[C@@](C)(C(=O)OC)[C@H]2C(=O)N(C)C(=O)[C@@H]12)C(=O)c1ccc(C)cc1,-28,/,1,67*,/,/
COC(=O)c1cc2c(c3c4cc(F)ccc4n(S(=O)(=O)c4cccc(C)c4)c13)C(=O)N(Cc1ccco1)C2,-32,/,1,/,/,/
CN1C(=O)CSc2ccc(NC(=O)NCc3ccccc3)cc21,13,-3,2,-6,0,1
O=S(=O)(N/N=C1\CCCc2ccccc21)c1ccccc1,2,/,5,14*,/,/
SMILES,TAAR1 antagonist,GPR7 antagonist,TAAR1 ag,LANA-H2B inh,TRPML3 ag,TRPN1 ag
CCCC(=O)NC(C)c1nc2ccccc2n1CC (stereo not given),3,-16,0,-2,1,0
O=C(Nc1ccccc1)c1nc[nH]c1C(=O)NCCCCNC(=O)c1[nH]cnc1C(=O)Nc1ccccc1,57*,/,21,-1,/,/
COc1ccc(N/N=C(\C#N)C(=N)SCc2ccccc2)cc1,-11,-6,21,/,15*,19*
Cc1ccc(C2CC(c3cccs3)=NN2C(=O)c2ccco2)o1 (stereo not given),-3,-5,12,20*,0,-1
CC(O)(c1ccccc1)C(c1ccccc1)C1CCCCN1 (stereo not given),-9,-8,-3,2,0,-1
CCCCCCC(=O)O,-10,/,5,/,/,/
CC1(C(=O)Nc2ccc3c(c2)OCCO3)CN(S(C)(=O)=O)CC(=O)N1C1CCCCCC1 (stereo not given),13,/,0,/,/,/
O=C(NC1CCCCC1)C1c2ccccc2OCC(=O)N1Cc1ccco1 (stereo not given),-10,/,1,/,/,/
CC1(c2nnnn2Cc2ccccc2)CCC(=O)N1CCOc1ccccc1 (stereo not given),-27,/,6,/,/,/
O=C(NCCC1=CCCCC1)c1ccc(=O)oc1,8,-3,11,-2,0,0
Cc1cccc(N2C(=O)c3cccc(Oc4ccc(Cl)cc4)c3C2=O)c1,26,-9,38*,-4,0,0
O=S1(=O)c2ccc(Br)cc2OC2CCCN1C2 (stereo not given),1,/,0,/,/,/
O=S(=O)(c1ccc(N2CCC(c3ccc(Cl)cc3)=N2)cc1)N(CCO)CCO,11,-8,7,3,1,-1
COc1cccc(CNc2nc(NCc3ccccc3)nc3ccsc23)c1,96*,/,49*,/,/,/
N#CNC(=Nc1cccc(F)c1)SCc1cccc(F)c1,6,-12,6,-2,13*,16
CCCCc1c(-c2ccccc2OC)ncn1Cc1ccc(C)cc1,28,/,6,/,/,/
O=C(/C=C/c1ccc(Cl)cc1)N1CCOCC1,-17,4,1,-4,/,/
